# Assay results: paper PMC6527342 (Journal of chemical information and modeling, 2018)
# How the values were obtained:
# Type in all cases: cell-based
# Conditions in all cases: read-out: MIC of ceftazidime
# [1] = test system: Escherichia coli DH10B cells expressing NDM-1; assay: MIC assay, E. coli DH10B cells expressing NDM-1
# [2] = test system: Escherichia coli DH10B cells expressing IMP-1; assay: MIC assay, E. coli DH10B cells expressing IMP-1
# [3] = test system: Escherichia coli DH10B cells expressing VIM-2; assay: MIC assay, E. coli DH10B cells expressing VIM-2
# [4] = test system: Escherichia coli DH10B cells not expressing any MBL; assay: MIC assay, E. coli DH10B control cells not expressing any MBL
# Method in brief: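 Ceftazidime MIC was measured in complex medium against E. coli DH10B carrying no MBL. This strain served as the control for DH10B expressing NDM-1, IMP-1 or VIM-2.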
compound,measurement,setting,value
CC(C)(O/N=C(\C(=O)N[C@@H]1C(=O)N2C(C(=O)[O-])=C(C[n+]3ccccc3)CS[C@H]12)c1csc(N)n1)C(=O)O [ceftazidime],MIC,[1],256 µg/mL
same,MIC,[2],512 µg/mL
same,MIC,[3],32 µg/mL
same,MIC,[4],0.5 µg/mL
